Source: PubChem BioAssay (Johns Hopkins Ion Channel Center)
hERG protect – shields human hERG channel from block by proarrhythmic agents. AID 1511. activation (rescue from dofetilide block), less the hit threshold, % at 10 µM. CHO-hERG, FluxOR thallium flux, dofetilide IC70 present. actives 0.51% (n = 310,000);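 active means activation above the mean of controls blocked by dofetilide plus 5 SD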;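 further: thallium influx through hERG after potassium depolarization seen as dye fluorescence rise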
KCNQ1 inh – human KCNQ1 channel inhibition | P51787 | CHO-K1 KCNQ1, FluxOR thallium flux fluorescence; stronger effect = higher value | B-score at 10 µM | actives 1.3% (n = 310,000) | AID 2642;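 active means compounds whose thallium flux B-score, printed positive for inhibition, exceeds three library SD while starting fluorescence stays within three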;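 further: channel opened by potassium depolarization with thallium stimulus after 20 min compound exposure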
KCNQ1 pot – potentiates or activates the human KCNQ1 potassium channel | P51787 | AID 2648 | CHO-K1 KCNQ1, thallium flux FluxOR fluorescence; stronger effect = higher value | B-score at 10 µM | actives 0.35% (n = 310,000);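 active means fluorescence ratio B-score, a plate-corrected score, at least three library SD, with initial intensity B-score within 5 SD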
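Test system: CHO-K1 cells stably expressing KCNQ1 / Medium: assay buffer / Also added: depolarizing K+/Tl+ stimulus, K2SO4 and Tl2SO4 each 12.5 mM in 5x stock / Incubation: 90 min dye loading and 20 min compound exposure, both at room temperature / Signal: thallium influx via FluxOR fluorescence, kinetic imaging / Evaluation: B score of baseline-normalized fluorescence ratio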
KCNK3 inh – human KCNK3 channel inhibition, primary screen. actives 0.84% (n = 340,000). O14649. CHO-KCNK3 thallium flux, FluxOR fluorescence; stronger effect = lower value. B-score at 10 µM;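 active means B-score under library mean minus 4 SD, starting fluorescence ratio at most library mean plus 5 SD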;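 further: more negative B-score means stronger inhibition of thallium flux through KCNK3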
Kir21 inh – blocks the mouse Kir2.1 inward-rectifier potassium channel | P35561 | HEK293-Kir2.1, FluxOR thallium flux fluorescence; stronger effect = lower value | B-score at 10 µM | actives 0.85% (n = 310,000) | AID 1672;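 active means fluorescence ratio B-score at or below minus 3 SD of library scores, with starting-brightness B-score within 2 SD, cut at about -4.2 in these data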;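 further: channel flux triggered by added potassium and thallium sulfate stimulus; B-score of peak minus minimum fluorescence over baseline after thallium stimulus; more negative B-score means stronger Kir2.1 block with less thallium influx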
Target sequence (P35561 whole entry, looked up): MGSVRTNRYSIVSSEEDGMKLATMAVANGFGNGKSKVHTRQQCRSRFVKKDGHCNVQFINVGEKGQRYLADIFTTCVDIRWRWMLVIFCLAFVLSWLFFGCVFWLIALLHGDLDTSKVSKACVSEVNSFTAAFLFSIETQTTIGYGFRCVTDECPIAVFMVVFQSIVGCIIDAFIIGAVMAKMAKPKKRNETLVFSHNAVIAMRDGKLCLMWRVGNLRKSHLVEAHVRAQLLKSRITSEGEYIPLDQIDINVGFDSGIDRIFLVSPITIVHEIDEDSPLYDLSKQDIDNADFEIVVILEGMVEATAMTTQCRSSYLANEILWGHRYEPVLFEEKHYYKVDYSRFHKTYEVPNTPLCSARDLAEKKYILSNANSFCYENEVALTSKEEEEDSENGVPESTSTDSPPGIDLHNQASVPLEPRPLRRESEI
KCNK9 inh – human KCNK9 channel inhibition; Q9NPC2; HEK293 KCNK9, FluxOR thallium flux fluorescence; stronger effect = lower value; B-score at 10 µM; actives 1.2% (n = 310,000);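 active means ratio B-score over 3 SD below the library mean, with starting fluorescence within 5 SD of its mean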;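 further: negative B-score means less thallium flux so channel inhibition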
Numbers without * were called inactive. An excerpt weighted towards active compounds, which were near 3.8% of everything screened.

`CCCn1c(=O)c(C(=O)NCc2ccc3c(c2)OCO3)c(O)c2ccccc21` gave hERG protect -4, KCNQ1 inh 8*, KCNQ1 pot inactive, KCNK3 inh inactive, Kir21 inh 0.09 and KCNK9 inh inactive.
Screening CC1CCN(c2nc3ccc(C(=O)NCCCN4CCCCC4C)cc3s2)CC1 (centres undefined) returned hERG protect -10, KCNQ1 inh inactive, KCNQ1 pot inactive, KCNK3 inh inactive, Kir21 inh -0.45 and KCNK9 inh inactive.
For CCCN(C(=O)CSCc1ccccc1C)c1c(N)n(Cc2ccccc2)c(=O)[nH]c1=O the results were hERG protect -6, KCNQ1 inh inactive, KCNQ1 pot inactive, KCNK3 inh inactive, Kir21 inh -0.7 and KCNK9 inh inactive.
Cc1ccc(NC(=S)Nc2ccc(Cl)c(Cl)c2)c(OC(F)F)c1 was read as hERG protect -35, KCNQ1 inh 9*, KCNQ1 pot inactive, KCNK3 inh inactive, Kir21 inh -2.6 and KCNK9 inh inactive.
`O=C(CN1c2cccc3cccc(c23)S1(=O)=O)N1CCN(c2ccccc2)CC1` gave KCNK3 inh inactive.
`CSc1cccc(NC(=O)CSc2ncccc2C(=O)Oc2cccc([N+](=O)[O-])c2)c1` gave hERG protect -6, KCNQ1 inh inactive, KCNQ1 pot inactive, KCNK3 inh inactive, Kir21 inh 0.49 and KCNK9 inh inactive.
CC1(C)C(=O)Nc2ccccc2N1C(=O)COC(=O)c1cccnc1Cl was read as KCNK3 inh inactive.
CCCCCc1ccc(OCCCC[n+]2cccc(C)c2)c(CCCCC)c1 was read as hERG protect -27, KCNQ1 inh 10*, KCNQ1 pot inactive, KCNK3 inh inactive, Kir21 inh -5.1* and KCNK9 inh -7.5*.
For C/C(Cl)=C\Cn1c(O)c(N=NC(N)=S)c2cc(Br)ccc21 the results were hERG protect 26*, KCNQ1 inh inactive, KCNQ1 pot 19*, KCNK3 inh inactive, Kir21 inh 2.4 and KCNK9 inh inactive.
Screening CNC(=S)N(CCc1c(C)[nH]c2ccc(C)cc12)Cc1ccco1 returned hERG protect -5, KCNQ1 inh inactive, KCNQ1 pot inactive, KCNK3 inh inactive, Kir21 inh -5* and KCNK9 inh inactive.
Screening CCCCCCc1cc2cc(S(=O)(=O)c3ccc(Cl)cc3)c(=O)oc2cc1O returned hERG protect -1, KCNQ1 inh 11*, KCNQ1 pot inactive, KCNK3 inh inactive, Kir21 inh 1.6 and KCNK9 inh inactive.
`CCOC(=O)c1c(NC(=O)CSc2nnnn2C)sc(CC)c1C` gave hERG protect -3, KCNQ1 inh inactive, KCNQ1 pot inactive, KCNK3 inh inactive, Kir21 inh -0.2 and KCNK9 inh -6.8*.
COc1cc(/C=C2\SC(=S)N(NS(=O)(=O)c3ccc(C)cc3)C2=O)ccc1O was read as hERG protect -27, KCNQ1 inh inactive, KCNQ1 pot inactive, KCNK3 inh inactive, Kir21 inh -0.05 and KCNK9 inh inactive.
Screening CCC(C)CCN1CCN=C1Nc1ccccc1 (centres undefined) returned KCNK3 inh inactive.
For C=CCN(CC=C)C(=S)NC(=O)c1ccc(OC)c(Br)c1 the results were hERG protect 33*, KCNQ1 inh inactive, KCNQ1 pot 32*, KCNK3 inh inactive, Kir21 inh 0.51 and KCNK9 inh inactive.
`Cc1ccc(CN2CCN(/N=C/c3ccc(C(=O)O)cc3)CC2)cc1` gave hERG protect -11, KCNQ1 inh inactive, KCNQ1 pot inactive, KCNK3 inh inactive, Kir21 inh 1.5 and KCNK9 inh inactive.
C=CCNC(=S)Nc1sc2c(c1C(=O)OCC)CC(C)(CC)OC2 (centres undefined) was read as hERG protect 9.4*, KCNQ1 inh inactive, KCNQ1 pot 22*, KCNK3 inh inactive, Kir21 inh 0.56 and KCNK9 inh inactive.
